ChEMBL document CHEMBL1143134, “The number and distances of positive charges of polyamine side chains in a series of perylene diimides significantly influence their ability to induce G-quadruplex structures and inhibit human telomerase” (Bioorg Med Chem, 2008)
The source made the active and inactive calls. The rule behind the calls is not given here.

Legend:
[1] = target: Telomerase reverse transcriptase (Homo sapiens) (UniProt O14746); assay: Inhibition of human telomerase by TRAP assay
How it was run: (§1)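 Cell-free modified TRAP assay using TSG4 primer and HeLa cell extract in TRAP buffer (20 mM Tris-HCl pH 8.3, 1.5 mM MgCl2, 68 mM KCl, 0.05% Tween 20, 1 mM EGTA). Compounds (2–20 µM) preincubated with primer for 2 h at 30 °C before extract was added. A 130-bp internal standard controls PCR efficiency. Percent inhibition from at least three independent experiments.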

[2] = target: Telomerase reverse transcriptase (Homo sapiens) (UniProt O14746); assay: Inhibition of human telomerase at 2 uM by TRAP assay; how it was run: as §1

Chain of Telomerase reverse transcriptase (Homo sapiens) (O14746 whole entry): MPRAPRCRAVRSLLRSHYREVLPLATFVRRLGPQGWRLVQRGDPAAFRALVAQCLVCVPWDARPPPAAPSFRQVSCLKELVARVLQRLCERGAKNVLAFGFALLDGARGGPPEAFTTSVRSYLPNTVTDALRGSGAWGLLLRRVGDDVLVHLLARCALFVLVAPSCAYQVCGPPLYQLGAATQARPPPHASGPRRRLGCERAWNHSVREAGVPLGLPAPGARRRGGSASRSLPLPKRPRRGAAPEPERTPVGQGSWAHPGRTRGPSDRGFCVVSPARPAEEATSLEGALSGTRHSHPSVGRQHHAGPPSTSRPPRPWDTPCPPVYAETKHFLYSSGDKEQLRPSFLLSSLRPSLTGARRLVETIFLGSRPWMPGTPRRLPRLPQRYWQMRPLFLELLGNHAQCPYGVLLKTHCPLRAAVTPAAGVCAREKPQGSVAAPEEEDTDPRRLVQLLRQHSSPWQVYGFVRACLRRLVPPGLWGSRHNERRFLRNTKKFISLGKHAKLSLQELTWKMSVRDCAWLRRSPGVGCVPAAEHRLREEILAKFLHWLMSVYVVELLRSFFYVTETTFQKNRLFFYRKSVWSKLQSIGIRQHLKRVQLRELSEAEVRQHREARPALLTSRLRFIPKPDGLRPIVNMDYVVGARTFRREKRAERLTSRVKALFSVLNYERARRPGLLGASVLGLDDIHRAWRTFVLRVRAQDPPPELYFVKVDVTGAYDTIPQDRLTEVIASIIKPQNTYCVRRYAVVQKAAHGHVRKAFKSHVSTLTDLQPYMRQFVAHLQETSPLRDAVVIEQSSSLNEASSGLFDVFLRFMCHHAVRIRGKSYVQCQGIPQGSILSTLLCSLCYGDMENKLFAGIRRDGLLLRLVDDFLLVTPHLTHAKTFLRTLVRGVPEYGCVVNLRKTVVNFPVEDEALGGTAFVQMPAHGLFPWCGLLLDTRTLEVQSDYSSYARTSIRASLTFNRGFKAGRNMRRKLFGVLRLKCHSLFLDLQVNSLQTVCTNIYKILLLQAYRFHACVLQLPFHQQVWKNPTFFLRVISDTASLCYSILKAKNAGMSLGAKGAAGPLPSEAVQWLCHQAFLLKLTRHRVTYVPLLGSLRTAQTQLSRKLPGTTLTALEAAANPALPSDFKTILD

CC(=O)NCCCNCCCCNCCN1C(=O)c2ccc3c4ccc5c6c(ccc(c7ccc(c2c37)C1=O)c64)C(=O)N(CCNCCCCNCCCNC(C)=O)C5=O
Activity [1]: Active

NCCCNCCCCNCCN1C(=O)c2ccc3c4ccc5c6c(ccc(c7ccc(c2c37)C1=O)c64)C(=O)N(CCNCCCCNCCCN)C5=O
inhibition [2]: 30%
